≈ marks a conversion by molar mass, not a printed value. Calls of active or inactive are those of the source. The rule behind the calls is not given here.
Tests used:
[1] = biological target: T1, Acetyl-CoA carboxylase 1 (Homo sapiens, UniProt Q13085); assay: Inhibition of recombinant human N-terminal His6-tagged ACC1 expressed in baculovirus infected Sf9 insect cells using acetyl-CoA as substrate preincubated for 60 mins followed by substrate addition and measured after 30 mins Rapidfire-Mass spectrometry
Summary of the method: (§1)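 Human ACC1 or ACC2 from baculovirus-infected SF-9 cells (27 °C, 3 days), purified and dialyzed. Compound in DMSO diluted in 50 mM HEPES pH 7.5, 10 mM MgCl₂, 10 mM tripotassium citrate, 2 mM DTT, 0.001% fatty acid-free BSA. Enzyme and compound preincubated 60 min at room temperature. Substrate added: 50 mM KHCO₃, ATP, acetyl-CoA. Reaction ran 30 min at room temperature.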

[2] = biological target: T2, Acetyl-CoA carboxylase 2 (Homo sapiens, UniProt O00763); assay: Inhibition of recombinant human N-terminal His6-tagged ACC2 expressed in baculovirus infected Sf9 insect cells using acetyl-CoA as substrate preincubated for 60 mins followed by substrate addition and measured after 30 mins Rapidfire-Mass spectrometry; summary of the method: as §1
Target sequence in this assay (O00763 whole entry): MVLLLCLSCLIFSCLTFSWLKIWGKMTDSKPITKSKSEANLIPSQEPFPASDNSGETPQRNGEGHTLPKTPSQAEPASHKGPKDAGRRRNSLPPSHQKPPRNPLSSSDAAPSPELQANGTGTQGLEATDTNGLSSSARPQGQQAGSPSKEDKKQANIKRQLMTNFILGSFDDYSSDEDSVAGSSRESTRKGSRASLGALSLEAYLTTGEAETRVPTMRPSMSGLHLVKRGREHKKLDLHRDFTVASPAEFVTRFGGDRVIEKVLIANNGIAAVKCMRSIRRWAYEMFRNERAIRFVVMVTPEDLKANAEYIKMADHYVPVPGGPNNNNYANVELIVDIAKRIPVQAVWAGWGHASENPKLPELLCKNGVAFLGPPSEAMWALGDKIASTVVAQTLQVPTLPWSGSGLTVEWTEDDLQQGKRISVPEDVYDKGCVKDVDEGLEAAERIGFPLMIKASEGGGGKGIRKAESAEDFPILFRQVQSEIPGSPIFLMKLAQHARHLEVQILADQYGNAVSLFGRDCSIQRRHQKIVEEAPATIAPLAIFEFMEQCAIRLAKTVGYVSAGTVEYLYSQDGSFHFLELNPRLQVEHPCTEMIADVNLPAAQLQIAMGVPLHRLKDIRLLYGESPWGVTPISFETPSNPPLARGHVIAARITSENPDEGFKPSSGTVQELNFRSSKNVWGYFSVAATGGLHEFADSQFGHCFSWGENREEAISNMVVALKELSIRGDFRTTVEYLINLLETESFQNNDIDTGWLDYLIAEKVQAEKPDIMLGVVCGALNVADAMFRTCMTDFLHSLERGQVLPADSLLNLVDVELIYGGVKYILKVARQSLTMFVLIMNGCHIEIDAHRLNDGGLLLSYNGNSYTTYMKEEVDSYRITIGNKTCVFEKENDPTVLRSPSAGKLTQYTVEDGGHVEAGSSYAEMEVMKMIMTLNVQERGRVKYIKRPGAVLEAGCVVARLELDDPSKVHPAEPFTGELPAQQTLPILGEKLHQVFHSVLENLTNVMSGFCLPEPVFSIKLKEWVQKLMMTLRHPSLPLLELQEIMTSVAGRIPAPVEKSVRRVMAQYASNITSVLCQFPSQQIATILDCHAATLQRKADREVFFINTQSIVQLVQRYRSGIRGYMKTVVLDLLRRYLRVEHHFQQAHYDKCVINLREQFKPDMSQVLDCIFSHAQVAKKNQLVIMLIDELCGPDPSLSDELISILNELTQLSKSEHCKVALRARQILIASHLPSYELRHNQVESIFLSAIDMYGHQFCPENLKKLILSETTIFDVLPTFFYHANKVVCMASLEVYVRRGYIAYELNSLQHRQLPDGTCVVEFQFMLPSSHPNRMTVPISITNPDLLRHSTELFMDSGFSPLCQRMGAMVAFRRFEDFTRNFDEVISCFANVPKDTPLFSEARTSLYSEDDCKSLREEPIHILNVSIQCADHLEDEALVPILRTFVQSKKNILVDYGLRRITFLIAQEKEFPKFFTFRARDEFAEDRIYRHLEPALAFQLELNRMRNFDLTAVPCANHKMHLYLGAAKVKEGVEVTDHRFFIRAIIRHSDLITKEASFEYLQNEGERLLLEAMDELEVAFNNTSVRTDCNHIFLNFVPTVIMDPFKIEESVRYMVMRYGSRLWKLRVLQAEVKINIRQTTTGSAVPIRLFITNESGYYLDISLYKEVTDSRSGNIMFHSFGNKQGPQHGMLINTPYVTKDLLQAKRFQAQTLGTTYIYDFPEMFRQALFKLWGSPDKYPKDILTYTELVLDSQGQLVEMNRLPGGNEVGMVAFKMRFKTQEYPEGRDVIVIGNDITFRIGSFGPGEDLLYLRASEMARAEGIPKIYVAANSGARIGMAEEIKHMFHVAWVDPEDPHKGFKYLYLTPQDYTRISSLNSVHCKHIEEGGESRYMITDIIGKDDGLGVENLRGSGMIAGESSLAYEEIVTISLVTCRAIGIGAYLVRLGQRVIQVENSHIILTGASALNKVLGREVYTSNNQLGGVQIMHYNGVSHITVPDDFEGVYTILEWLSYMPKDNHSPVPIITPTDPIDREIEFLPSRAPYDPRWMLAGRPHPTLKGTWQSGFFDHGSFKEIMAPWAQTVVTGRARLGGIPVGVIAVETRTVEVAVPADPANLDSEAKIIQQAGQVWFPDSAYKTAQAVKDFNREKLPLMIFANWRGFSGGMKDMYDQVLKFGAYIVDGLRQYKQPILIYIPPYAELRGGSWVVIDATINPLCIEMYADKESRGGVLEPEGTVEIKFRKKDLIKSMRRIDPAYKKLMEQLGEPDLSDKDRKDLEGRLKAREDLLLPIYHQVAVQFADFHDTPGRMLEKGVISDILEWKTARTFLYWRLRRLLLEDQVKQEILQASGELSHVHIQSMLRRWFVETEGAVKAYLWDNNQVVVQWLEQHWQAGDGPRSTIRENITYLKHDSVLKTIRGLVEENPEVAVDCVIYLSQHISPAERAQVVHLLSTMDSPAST

[3] = Inhibition of fatty acid synthesis in human HCT-116 cells assessed as reduction in [14C] acetic acid uptake preincubated for 60 mins followed by [14C]acetic acid addition and measured after 2 hrs by topcount scintillation counting method; format: functional, cell-based
Summary of the method: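 HCT-116 cells, 50,000/well, cultured overnight in RPMI with 10% FBS and penicillin/streptomycin at 37 °C, 5% CO₂. Compound added in RPMI with 0.1% fatty acid-free BSA for 60 min. Then 0.1 μCi/well [¹⁴C]acetic acid for 2 h at 37 °C. Cells washed with PBS and radioactivity counted. DMSO wells set as 0%; 100 nM reference inhibitor as 100%. IC50 is the mean of duplicates with 95% CI.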

[4] = biological target: T1, Acetyl-CoA carboxylase 1; assay: Inhibition of recombinant human N-terminal His6-tagged ACC1 expressed in baculovirus infected Sf9 insect cells at 10 uM using acetyl-CoA as substrate preincubated for 60 mins followed by substrate addition and measured after 30 mins Rapidfire-Mass spectrometry relative to control; conditions: time 90.0 min
[5] = biological target: T2, Acetyl-CoA carboxylase 2; assay: Inhibition of recombinant human N-terminal His6-tagged ACC2 expressed in baculovirus infected Sf9 insect cells at 10 uM using acetyl-CoA as substrate preincubated for 60 mins followed by substrate addition and measured after 30 mins Rapidfire-Mass spectrometry relative to control; conditions: time 90.0 min
Target sequence in this assay (O00763 whole entry, looked up): as the sequence (O00763 whole entry) above

[6] = Solubility of compound in pH 6.8 buffer; format: physicochemical
Summary of the method: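 Solubility measured at pH 6.8.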

[7] = Lipophilicity, log D of compound; format: physicochemical; conditions: octanol/water
[8] = Solubility of compound in pH 1.2 buffer; format: physicochemical
[9] = Permeability of compound at pH 7.4 by PAMPA; format: ADME; conditions: read-out: permeability
[10] = Permeability of compound at pH 5 by PAMPA; format: ADME; conditions: read-out: permeability
[11] = Metabolic stability in human liver microsomes; format: ADME, Microsome; conditions: read-out: Stabilty
[12] = Metabolic stability in mouse liver microsomes; format: ADME, Microsome; conditions: read-out: Stabilty
[13] = biological target: T3, Cytochrome P450 2C8 (Homo sapiens, UniProt P10632); assay: Inhibition of CYP2C8 (unknown origin) relative to control; format: ADME
T3 sequence (P10632 whole entry): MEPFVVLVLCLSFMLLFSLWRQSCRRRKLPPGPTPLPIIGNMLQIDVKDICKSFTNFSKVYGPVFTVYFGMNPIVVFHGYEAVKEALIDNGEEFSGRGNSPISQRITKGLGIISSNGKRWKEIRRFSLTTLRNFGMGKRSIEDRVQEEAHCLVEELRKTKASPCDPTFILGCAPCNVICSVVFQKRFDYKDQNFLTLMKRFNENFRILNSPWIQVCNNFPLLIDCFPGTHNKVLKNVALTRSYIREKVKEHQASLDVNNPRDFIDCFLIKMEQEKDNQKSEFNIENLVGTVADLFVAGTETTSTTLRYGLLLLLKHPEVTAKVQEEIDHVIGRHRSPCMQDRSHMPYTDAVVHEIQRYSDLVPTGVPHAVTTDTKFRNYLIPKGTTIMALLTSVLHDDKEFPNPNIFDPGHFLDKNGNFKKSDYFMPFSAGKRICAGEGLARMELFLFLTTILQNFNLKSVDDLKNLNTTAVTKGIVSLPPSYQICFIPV

[14] = biological target: Cytochrome P450 2C9 (Homo sapiens, UniProt P11712); assay: Inhibition of CYP2C9 (unknown origin) relative to control; format: ADME
[15] = AUC (0 to 8 hrs) in ICR mouse at 0.1 mg/kg, iv or 1 mg/kg, po; format: ADME, organism-based; parameters: dose 1 mg/kg; conditions: in vivo
Summary of the method: (§2)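 Male ICR mice, n = 3. Doses: 0.1 mg/kg i.v. and 1 mg/kg p.o. AUC covers 0–8 h.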

[16] = Oral bioavailability in ICR mouse at 1 mg/kg; format: ADME, organism-based; conditions: in vivo; summary of the method: as §2
[17] = system: Mus musculus; assay: Inhibition of fatty acid synthesis in human HCT-116 cells xenografted BALB/cA Jc1 nu/nu mouse assessed as reduction in malonyl-CoA concentration in tumor at 100 mg/kg, po administered as single dose measured after 2 to 16 hrs by RPLC-MS/MS analysis; format: functional, organism-based; conditions: time 2-16 hrs
Summary of the method: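 Female BALB/cA Jcl-nu/nu mice, 6 weeks old, carrying s.c. hind-flank HCT-116 xenografts (cells in HBSS with Matrigel). Mice randomized by tumor volume. Single oral dose of 100 mg/kg in 0.5% methyl cellulose, or vehicle. Tumors collected 2 and 16 h after dosing, snap-frozen and pulverized under liquid N₂. Malonyl-CoA measured by RPLC-MS/MS against a calibration curve with [¹³C₃]-malonyl-CoA as internal standard.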

[18] = species on record: Homo sapiens; assay: Selectivity ratio of IC50 for inhibition of recombinant human N-terminal His6-tagged ACC2 expressed in baculovirus infected Sf9 insect cells to IC50 for inhibition of recombinant human N-terminal His6-tagged ACC1 expressed in baculovirus infected Sf9 insect cells

Structure (SMILES)	IC50 [1] [nM]	IC50 [2] [µM]	IC50 [3] [nM]	solubility [6] [µg/mL]	also measured
CC(=O)NC(C)c1ccc(OCc2ccc(Oc3cccc(OCC4CC4)c3)nc2)cc1 (centres undefined)	790	> 10	900	–	–
COCCc1ccc(Oc2ccc(-c3ccc(C(C)NC(C)=O)cc3)cc2)cc1 (centres undefined)	–	> 30	–	–	inhibition [4]: 49%; inhibition [5]: 6%
CCCCOc1cccc(Oc2ccc(-c3ccc(C(C)NC(C)=O)cc3)cc2)c1 (centres undefined)	120	0.21	–	–	–
CC(=O)NC(C)c1ccc(OCc2c(F)cc(Oc3cccc(OCC4CC4)c3)cc2F)nc1 (centres undefined)	17	> 10	24	< 0.23	logD [7]: 4.82; solubility [8]: < 0.23 µg/mL; Papp [9]: 68.3 ×10⁻⁶ cm/s; Papp [10]: 66.2 ×10⁻⁶ cm/s; microsomal CLint [11]: 12 µL/min/mg; microsomal CLint [12]: 17 µL/min/mg; inhibition (INH) [13]: 32%; inhibition (INH) [14]: -13.8%; AUC(0-t) [15]: 5350 ng·h/mL; bioavailability [16]: 70.5%; inhibition [17]: Active
CCCOc1ccc(Oc2ccc(-c3ccc(C(C)NC(C)=O)cc3)cc2)cc1 (centres undefined)	–	–	–	–	inhibition [4]: 50%; inhibition [5]: 51%
CC(=O)NC(C)c1ccc(OCc2c(F)cc(Oc3cccc(OCC4CC4)c3)cc2F)nn1 (centres undefined)	31	> 10	110	2.3 (≈ 4.9 µM)	–
CC(=O)NC(C)c1ccc(OCc2ccc(Oc3cccc(OCC4CC4)c3)cc2)cc1 (centres undefined)	220	> 10	420	–	–
CC(=O)NC(C)c1ccc(OCc2ccc(Oc3cccc(OCC4CC4)c3)cn2)cc1 (centres undefined)	1200	> 10	> 1000	–	–
CC(=O)NC(C)c1ccc(OCc2c(F)cc(Oc3cccc(OCC4CC4)c3)cc2F)cc1 (centres undefined)	15	> 10	9.7	< 0.21	logD [7]: 5.01; solubility [8]: < 0.23 µg/mL; Papp [9]: 11.1 ×10⁻⁶ cm/s; Papp [10]: 34.6 ×10⁻⁶ cm/s; microsomal CLint [11]: 30 µL/min/mg; microsomal CLint [12]: 36 µL/min/mg; inhibition (INH) [13]: 31.4%; inhibition (INH) [14]: -22.7%; AUC(0-t) [15]: 1580 ng·h/mL; bioavailability [16]: 31.1%
CC(=O)NC(C)c1ccc(OCc2c(F)cc(Oc3cccc(OCC4CC4)c3)cc2F)cn1 (centres undefined)	38	> 10	70	1.5 (≈ 3.2 µM)	–
COCCc1cccc(Oc2ccc(-c3ccc(C(C)NC(C)=O)cc3)cc2)c1 (centres undefined)	130	0.098	–	–	–
CC(=O)NC(C)c1ccc(OCc2ccc(Oc3cccc(OCC4CC4)c3)cc2F)cc1 (centres undefined)	69	> 10	63	–	–
CC(=O)NC(C)c1ccc(Oc2ccc(Oc3cccc(OCC4CC4)c3)cc2)cc1 (centres undefined)	39	0.02	–	–	–
CC(=O)NC(C)c1cnc(OCc2c(F)cc(Oc3cccc(OCC4CC4)c3)cc2F)cn1 (centres undefined)	89	> 10	180	0.46 (≈ 0.98 µM)	–
CCCc1ccc(Oc2ccc(-c3ccc(C(C)NC(C)=O)cc3)cc2)cc1 (centres undefined)	–	–	–	–	inhibition [4]: 38%; inhibition [5]: 11%
CC(=O)NC(C)c1ccc(-c2ccc(Oc3cccc(OCC4CC4)c3)cc2)cc1 (centres undefined)	60	0.15	–	–	Ratio IC50 [18]: 2.5
